167 variants from the RNAGym collection of RNA variant scans (doi:10.1002/anie.201605470) can be followed below.

The labels stand for the following.
B1: Osa-1-4 twister ribozyme (parent)
chain: CCGCCUAACACUGCCAAUGCCGGUCCCAAGCCCGGAUAAAAGUGGAGGGGGCGG

Variants of B1 are the subject of the data set. Put plainly: self-cleavage, relative activity (ratio to wild type); higher = more cleavage; co-transcriptional. In short, it runs like this: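 For each read, cleavage status was taken from whether upstream sequence was present. The reads came from an Oryza sativa twister ribozyme of 54 nucleotides, whose DNA template was synthesised with 97 % wild-type base and 1 % of each other base at the 48 positions downstream of the cleavage site. The template was transcribed in vitro at 37 °C for 2 h with co-transcriptional self-cleavage, and the RNA was reverse-transcribed using a template-switching oligonucleotide, PCR-amplified and deep-sequenced. Relative activity is the fraction cleaved normalised to wild type.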
Turning to A7G U18C, the self-cleavage was found to be 0.25.

Consider A7G U18G, for which the self-cleavage worked out at 0.49.

On to A7G U18A, for which the self-cleavage amounted to 0.38.

Regarding A7U C32U, the self-cleavage was found to be 0.04.

With A7U C32G, the self-cleavage stood at 0.04.

In the case of A7U C32A, the self-cleavage came out at 0.03.

As for A7C G42C, the self-cleavage was 0.03.

With A7C G42U, the self-cleavage turned out to be 0.02.

Turning to A7C G42A, the self-cleavage worked out at 0.04.

A7G G54C: the self-cleavage amounted to 0.17.

With A7G G54U, the self-cleavage is 0.36.

Turning to A7G G54A, the self-cleavage stood at 0.19.

Consider A7C U24G, for which the self-cleavage stood at 0.01.

As for A7C U24A, the self-cleavage was found to be 0.04.

A7C U24C: the self-cleavage was determined as 0.03.

Regarding A7U, the self-cleavage amounted to 0.07.

In the case of A7C, the self-cleavage turned out to be 0.04.

With A7G, the self-cleavage was 0.49.

For A7G U43C, the self-cleavage was determined as 0.12.

On to A7G U43A, for which the self-cleavage is 0.2.

Take A7G U43G: the self-cleavage is 0.11.

In the case of A7U G22C, the self-cleavage is 0.07.

In the case of A7U G22A, the self-cleavage is 0.09.

For A7U G22U, the self-cleavage was found to be 0.06.

On to A7U G51U, for which the self-cleavage amounted to 0.05.

For the variant A7U G51C, the self-cleavage came out at 0.03.

A7U G51A: the self-cleavage stood at 0.07.

Take A7G G35U: the self-cleavage came out at 0.2.

In the case of A7G G35A, the self-cleavage was 0.31.

For A7G G35C, the self-cleavage is 0.1.

Take A7G G13U: the self-cleavage was found to be 0.02.

For A7G G13C, the self-cleavage worked out at 0.03.

Take A7G G13A: the self-cleavage came to 0.06.

For A7C C32A, the self-cleavage amounted to 0.04.

As for A7C C32U, the self-cleavage was 0.02.

With A7C C32G, the self-cleavage was 0.02.

As for A7G A8C, the self-cleavage is 0.1.

For A7G A8U, the self-cleavage came out at 0.1.

For A7G A8G, the self-cleavage was 0.28.

For A7C G30U, the self-cleavage is 0.01.

As to A7C G30C, the self-cleavage stood at 0.01.

Regarding A7C G30A, the self-cleavage stood at 0.01.

A7G C11A: the self-cleavage came out at 0.13.

On to A7G C11G, for which the self-cleavage stood at 0.1.

As to A7G C11U, the self-cleavage was determined as 0.15.

With A8C C11G, the self-cleavage came to 0.06.

Consider A8C C11A, for which the self-cleavage was 0.1.

As for A8C C11U, the self-cleavage was determined as 0.09.

As to A7U G50A, the self-cleavage came out at 0.07.

For A7U G50U, the self-cleavage is 0.07.

With A7U G50C, the self-cleavage is 0.06.

In the case of A7C G53C, the self-cleavage was 0.01.

In the case of A7C G53U, the self-cleavage was 0.03.

For A7C G53A, the self-cleavage worked out at 0.06.

A7C U18A: the self-cleavage stood at 0.04.

For A7C U18C, the self-cleavage was found to be 0.06.

For A7C U18G, the self-cleavage turned out to be 0.08.

With A7C G35A, the self-cleavage stood at 0.04.

For A7C G35U, the self-cleavage was found to be 0.05.

As to A7C G35C, the self-cleavage came out at 0.04.

On to A7U A8G, for which the self-cleavage worked out at 0.09.

Turning to A7U A8U, the self-cleavage stood at 0.07.

In the case of A7U A8C, the self-cleavage is 0.02.

For A7U C52U, the self-cleavage worked out at 0.1.

For A7U C52A, the self-cleavage was 0.12.

In the case of A7U C52G, the self-cleavage was 0.12.

For the variant A7C U43A, the self-cleavage came to 0.06.

On to A7C U43G, for which the self-cleavage was found to be 0.06.

Regarding A7C U43C, the self-cleavage stood at 0.04.

Turning to A7C G13C, the self-cleavage stood at 0.02.

In the case of A7C G13U, the self-cleavage stood at 0.01.

For the variant A7C G13A, the self-cleavage came out at 0.02.

Consider A8C C9A, for which the self-cleavage amounted to 0.1.

For the variant A8C C9U, the self-cleavage was 0.01.

Take A8C C9G: the self-cleavage worked out at 0.05.

With A7C G54U, the self-cleavage came to 0.06.

Take A7C G54A: the self-cleavage was 0.05.

A7C G54C: the self-cleavage was 0.05.

For the variant A7G G44U, the self-cleavage was 0.15.

For A7G G44A, the self-cleavage came to 0.13.

As to A7G G44C, the self-cleavage amounted to 0.21.

As for A7U U18G, the self-cleavage was found to be 0.11.

Consider A7U U18C, for which the self-cleavage stood at 0.08.

As for A7U U18A, the self-cleavage came out at 0.11.

In the case of A7G C9U, the self-cleavage came to 0.19.

For A7G C9G, the self-cleavage is 0.29.

For A7G C9A, the self-cleavage is 0.11.

As for A7G G53U, the self-cleavage was 0.1.

With A7G G53A, the self-cleavage came to 0.16.

As to A7G G53C, the self-cleavage worked out at 0.06.

In the case of A7U G44U, the self-cleavage stood at 0.09.

With A7U G44A, the self-cleavage came to 0.06.

In the case of A7U G44C, the self-cleavage worked out at 0.06.

Take A7U C21U: the self-cleavage is 0.1.

Turning to A7U C21A, the self-cleavage was 0.08.

Turning to A7U C21G, the self-cleavage worked out at 0.05.

As to A7C C31U, the self-cleavage stood at 0.05.

Regarding A7C C31A, the self-cleavage is 0.01.

As to A7C C31G, the self-cleavage was found to be 0.02.

With A7G U24A, the self-cleavage worked out at 0.08.

With A7G U24G, the self-cleavage was determined as 0.04.

Consider A7G U24C, for which the self-cleavage turned out to be 0.07.

On to A7U C20G, for which the self-cleavage came out at 0.11.

On to A7U C20A, for which the self-cleavage amounted to 0.06.

As to A7U C20U, the self-cleavage worked out at 0.09.

Consider A7U G49C, for which the self-cleavage worked out at 0.03.

For the variant A7U G49A, the self-cleavage is 0.04.

With A7U G49U, the self-cleavage is 0.03.

Regarding A7U G35U, the self-cleavage was 0.06.

Take A7U G35A: the self-cleavage was determined as 0.07.

In the case of A7U G35C, the self-cleavage is 0.07.

For the variant A7G G50A, the self-cleavage worked out at 0.17.

For A7G G50U, the self-cleavage was 0.16.

Take A7G G50C: the self-cleavage worked out at 0.16.

With A7U G13A, the self-cleavage is 0.04.

Regarding A7U G13U, the self-cleavage is 0.06.

As to A7U G13C, the self-cleavage came to 0.02.

Regarding A7U G48U, the self-cleavage is 0.01.

With A7U G48A, the self-cleavage turned out to be 0.02.

Turning to A7U G48C, the self-cleavage was 0.03.

Take A7U C14A: the self-cleavage came to 0.03.

Take A7U C14U: the self-cleavage was found to be 0.07.

Take A7U C14G: the self-cleavage came out at 0.23.

For A7G G49C, the self-cleavage came to 0.05.

In the case of A7G G49U, the self-cleavage came out at 0.05.

Consider A7G G49A, for which the self-cleavage worked out at 0.07.

Turning to A7C U37C, the self-cleavage came out at 0.06.

Take A7C U37A: the self-cleavage came to 0.02.

Take A7C U37G: the self-cleavage worked out at 0.07.

As for A7U C31U, the self-cleavage amounted to 0.05.

Take A7U C31G: the self-cleavage turned out to be 0.06.

On to A7U C31A, for which the self-cleavage was determined as 0.01.

For the variant A7C G48A, the self-cleavage was 0.02.

As for A7C G48C, the self-cleavage came to 0.02.

Consider A7C G48U, for which the self-cleavage was determined as 0.01.

Consider A7G C15G, for which the self-cleavage was found to be 0.27.

As to A7G C15A, the self-cleavage was determined as 0.12.

Consider A7G C15U, for which the self-cleavage was found to be 0.09.

Take A7G C33U: the self-cleavage was 0.13.

As for A7G C33A, the self-cleavage is 0.07.

On to A7G C33G, for which the self-cleavage came to 0.03.

With A7C C9A, the self-cleavage worked out at 0.09.

With A7C C9U, the self-cleavage was 0.02.

Consider A7C C9G, for which the self-cleavage was 0.04.

As for A7U C11G, the self-cleavage turned out to be 0.06.

In the case of A7U C11U, the self-cleavage worked out at 0.05.

For A7U C11A, the self-cleavage came to 0.08.

A7G G30U: the self-cleavage was 0.05.

For A7G G30C, the self-cleavage was 0.03.

Turning to A7G G30A, the self-cleavage was 0.04.

Consider A7C G23A, for which the self-cleavage is 0.05.

For A7C G23C, the self-cleavage was found to be 0.01.

For the variant A7C G23U, the self-cleavage was 0.02.

In the case of A7G C14A, the self-cleavage turned out to be 0.04.

On to A7G C14G, for which the self-cleavage came out at 0.32.

With A7G C14U, the self-cleavage was 0.1.

Consider A7C G19C, for which the self-cleavage was found to be 0.02.

As to A7C G19U, the self-cleavage stood at 0.03.

Turning to A7C G19A, the self-cleavage amounted to 0.05.

As to A7C G47A, the self-cleavage worked out at 0.04.

Turning to A7C G47U, the self-cleavage was determined as 0.03.

Turning to A7C G47C, the self-cleavage came to 0.02.

Take A7C C20U: the self-cleavage amounted to 0.06.

With A7C C20G, the self-cleavage came out at 0.01.

As for A7C C20A, the self-cleavage was determined as 0.06.

Take A7C C11A: the self-cleavage is 0.06.

For the variant A7C C11U, the self-cleavage was determined as 0.05.
